In ChEMBL document CHEMBL4513216, “Probing the Open Global Health Chemical Diversity Library for Multistage-Active Starting Points for Next-Generation Antimalarials” (ACS Infect Dis, 2020):

experiment: Toxicity liver stage against HepG2, at 10uM; type: cell-based; parameters: test concentration 10 uM, cell line HepG2-A16-CD81EGFP; details: human, HepG2-A16-CD81EGFP cells; read-out: INHIBITION
Procedure, shortened: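 Uninfected HepG2-A16-CD81EGFP cells, 3 × 10^3 per well, 1536-well, plated on prespotted compound at 10 μM final, parasite-free screening media added to match infected plates; puromycin 10 μM positive, DMSO 0.5% negative; run in parallel with 48 h PbLuc assay at 37 °C, 5% CO2; viability by CellTiter-Glo luminescence, normalized to controls.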

Row | SMILES | cytotoxicity at 10 µM [%]
1 | COc1ccc2c(c1)[C@@H](CCNC(C)=O)CC(C)(C)O2 | -6.33
2 | O=C(N1CCCO1)[C@]12COC[C@H]1CN(Cc1nccs1)C2 | 9.31
3 | CC(C)c1nnc(NC(=O)NCc2cccnc2NCCN(C)C)s1 | 3.92
4 | COc1ccc(CNC(=O)N2CCC(Cc3cnn(C)c3)C2)cc1C (stereo unspecified) | -9.52
5 | COCC(=O)Nc1ccnn1-c1ccc(Cl)cc1 | 2.18
6 | Cc1cc(-n2cncn2)n2ncnc2n1 | -4.05
7 | Cc1csc(N2CCN(CC(=O)Nc3cccnc3)CC2C)n1 (stereo unspecified) | 14.1
8 | N#Cc1ccc(CN2CCc3sccc3C2)c(F)c1 | -5.13
9 | Fc1ccc(-c2nccnc2C2CCCNC2)cc1 (stereo unspecified) | -23.8
10 | CC(C(=O)N1CCN(Cc2ccc3c(c2)OCO3)CC1)n1ccnc1 (stereo unspecified) | -9.57
11 | O=C1N(CC2CCC2)CCCC12CCN(S(=O)(=O)c1cccnc1)C2 (stereo unspecified) | 9.94
12 | COc1ccc(CN(C)C(=O)CCc2c(C)nc(C)[nH]c2=O)cc1OC | -11.2
13 | CCSCCC(C)N(C)C(=O)c1cc(C)no1 (stereo unspecified) | -9.99
14 | CC(=O)Nc1ccc(-n2cncn2)c(F)c1 | -11.3
15 | Cc1ccc(NC2CCN(C(=O)Cc3c(C)nn(C)c3C)CC2)nn1 | -11.9
16 | Cc1nc(N(CCC(N)=O)Cc2ccccc2)c2nc(C)oc2n1 | -3.86
17 | Cc1csc(C2(NCC(O)COC(C)C)CCCC2)n1 (stereo unspecified) | 4.53
18 | CC(=O)NCCNC(=O)Nc1ccc(C)cc1OCc1ccccc1 | 9.79
19 | CS(=O)(=O)N1C[C@H]2CC[C@@H](C1)N(Cc1ccsc1)C2 | 44.7
20 | CC(C)C(=O)N1CC[C@H]2N(C)CC[C@@]2(C(=O)Nc2cccnc2)CC1 | -121
21 | COCCC(=O)N1CC[C@@H](N2CCN(C)CC2)[C@@H]1Cc1ccccc1 | 7.7
22 | O=C1[C@H]2CN(C3CCOC3)C[C@H]2CN1c1ccccc1 (stereo partly specified) | 7.16
23 | Cc1cc(Cl)ccc1NCC(=O)Nc1cc(C(C)(C)C)no1 | 0.521

Row | SMILES | cytotoxicity at 10 µM [%]
24 | O=c1cc(-c2ccccc2)nc2n1CCCCC2 | 1.36
25 | Cc1c(C(=O)NCCCS(C)(=O)=O)cccc1-c1ccccn1 | 4.83
26 | Cc1cnn(CC2CCCN2CC(=O)NC2CCN(C3CC3)CC2)c1 (stereo unspecified) | 0.109
27 | Cc1nc2c(N(C)Cc3ccnn3C)nc(N)nc2n1C | -7.42
28 | CN1CC2(CCN(CCCOCc3ccccc3)CC2)OC1=O | 3.12
29 | CC(=O)c1ccc(NC(=O)N(CCN(C)C)Cc2ccc(C)s2)cc1 | -16.5
30 | O=c1n(CCn2cccc2)nc(C2CCNCC2)n1Cc1ccccc1 | -2.06
31 | CCCC(NC(=O)c1occc1C)c1nnn[nH]1 (stereo unspecified) | -9.36
32 | COc1cccc(CNc2cnn(CC(F)F)c2)c1 | -7.16
33 | CCCc1ccc(C(=O)N2Cc3c(Cn4ccnc4)nn(C)c3C2)cc1 | -73
34 | O=C(CCn1cncn1)NC1CCc2nccn2C1 (stereo unspecified) | -4.39
35 | Cc1n[nH]c(C)c1NC(=O)C1CCCN(C(=O)NCC(C)C)C1 (stereo unspecified) | 11
36 | COCCN(Cc1cnn(C)c1)Cc1ccc(C)o1 | -0.0972
37 | Cc1ccc(OC2CCN(C(=O)C(C)Cn3cccn3)CC2)cc1 (stereo unspecified) | -2.09
38 | N#Cc1cccc(N2CCCC(CO)(CCOc3ccccc3)C2)n1 (stereo unspecified) | -47.2
39 | Cc1n[nH]c(C)c1S(=O)(=O)N1CCC(Oc2ccccc2F)CC1 | 1.22
40 | CCc1nnc2n1CCN(Cc1ccc3c(c1)OCCO3)C2 | -6.61
41 | O=C(c1cnco1)N1CCC(Cc2cnc3ccccc3c2)CC1 | 5.08
42 | O=C(CC1NC(N2CCc3ccccc3C2)=NC1=O)Nc1ccccc1 (stereo unspecified) | 2.96
43 | CC(=O)NCC(=O)N1CCC2(CC1)NC(=O)CC2c1cnn(C)c1 (stereo unspecified) | -0.113
44 | CCCN1CCN(C(=O)c2cnn(-c3ccccc3F)c2)CC1 | 0.313
45 | CCOc1cccc(COC(=O)c2ccc(Cl)cn2)n1 | -3.44
46 | Cc1ccc(CN2Cc3c(C(=O)N4CCCC4)nn(C)c3C2)s1 | -0.704

Row | SMILES | cytotoxicity at 10 µM [%]
47 | CC1CCCCN1C(=O)COCc1nc(-c2ccncc2)no1 (stereo unspecified) | 1.79
48 | CC(C)NC(=O)N(C)C(c1cccc(F)c1)c1ccccn1 (stereo unspecified) | 4.86
49 | COc1ccc(CN(C)C2CCN(C(=O)C(C)C)CC2)c2cccnc12 | 12.5
50 | N#Cc1cccc(OCCN2CCCC(c3noc(C4CC4)n3)C2)c1 (stereo unspecified) | -0.276
51 | NC(=O)[C@@H]1Cc2ccccc2CN1CCc1cccs1 | 0.436
52 | c1coc(CN2CCC3(CC2)COCCN(CCN2CCCC2)C3)c1 | -7.82
53 | CCNC(=O)c1cn2cc(-c3ccccc3Cl)n(CC3CC3)c(=O)c2n1 | 4.63
54 | Cn1ccc(C(=O)NCCOc2ccc3c(c2)CCC3)cc1=O | 3.68
55 | Cc1ccc(CN(C)C(=O)CN2CCCC2c2cnn(C)c2)o1 (stereo unspecified) | -1.69
56 | Cc1ncc(CNCC(=O)NC2CCCCC2)n1-c1ccccc1 | -4.75
57 | Cc1cc(N2CCCCCC2)n2nc(C)c(C)c2n1 | -6.23
58 | Cc1nn(C)c(C)c1CC(=O)N1CCC(N(C)c2cccnn2)CC1 | -3.33
59 | COC(=O)CCC(=O)N1CCc2nc(C(=O)N(C)C)sc2CC1 | 18.7
60 | CN(C)c1cc2c(nn1)CCN(C(=O)c1ccc(-n3cccn3)nc1)C2 | -1.86
61 | CC(=O)N1CCCCC[C@@H]2[C@@H]1[C@H](c1cccc(F)c1)CN2C(=O)C1CC1 | 6.75
62 | CN1CC(=O)N(c2ccsc2)CC12CCN(S(=O)(=O)c1ccccc1)C2 (stereo unspecified) | 1.5
63 | Cc1ccc(CNC(C)(C)c2noc(C(C)(C)C)n2)o1 | -9.02
64 | CS(=O)(=O)NCCC(=O)N1CCC(Cc2ccc(CO)cc2)C1 (stereo unspecified) | -5.77
65 | CCC(NS(=O)(=O)N1CCOCC1)c1ccccc1OC (stereo unspecified) | -45.1
66 | c1cnc(-c2nc(CN3CCn4c(nnc4C4CC4)C3)cs2)nc1 | -6.93
67 | COc1cccc(CNC(C)Cn2cccn2)c1OC (stereo unspecified) | -4.84
68 | CCC(=O)NCC(=O)NC(C)c1sc(-c2ccccc2F)nc1C (stereo unspecified) | 9.65
69 | COc1c(CNCc2ccc(S(C)(=O)=O)cc2)c(C)nn1C | -8.27

Row | SMILES | cytotoxicity at 10 µM [%]
70 | Cc1cc(C)n(CC2CN(Cc3ccccn3)CCO2)n1 (stereo unspecified) | -3.89
71 | CCc1ncc(C(=O)c2ccc(OC)cc2)n1C | 14.5
72 | Cc1nc(N(C)C)nc(NCCc2ccccn2)c1C | 4.59
73 | CN(CCCc1ccccc1)C(=O)CCc1nc(-c2nnc[nH]2)no1 | -44.8
74 | O=S(=O)(C1CC1)N1CCc2onc(COc3ccccn3)c2C1 | -4.38
75 | CCc1nc2n(n1)CC(NCc1cc(OC)c3c(c1)OCO3)CC2 (stereo unspecified) | 4.23
76 | CCS(=O)(=O)N1CCC(Nc2c(F)cc(C#N)cc2F)CC1 | 8.13
77 | CCNC(=O)N1CCCC(c2noc(CC)n2)C1 (stereo unspecified) | -2.45
78 | CCC(=O)N1CCN(c2ncnc3c(C)nn(C)c23)CC1 | -1.43
79 | COc1cc(N2CCC3(CCN(Cc4cccnc4)C3=O)C2)ncn1 (stereo unspecified) | -107
80 | Cc1cnc(CNC(=O)[C@@]23CCO[C@@H]2CCN(c2ncccn2)C3)cn1 | -100
81 | Cc1ccc(NC(=O)N2CCOC(C(N)=O)C2)cc1C(F)(F)F (stereo unspecified) | -146
82 | O=C(NCCn1cnc(C2CCCC2)cc1=O)c1ccc(=O)[nH]n1 | -0.895
83 | COC(=O)CCN1CCC(NC(=O)OC(C)(C)C)CC1 | 14.7
84 | COCCN1CCC(Cc2cncc(-c3ccc(C(=O)O)cc3)n2)C1 (stereo unspecified) | -0.413
85 | CCc1ncc(C(=O)N(CCOC)Cc2ccccc2F)cn1 | 0.728
86 | CCO[C@@H]1CN(S(=O)(=O)c2cn(C)cn2)[C@@H]2CCCO[C@@H]21 | -146
87 | O=C1CCSCC(C(=O)N2CCC(O)CC2)N1 (stereo unspecified) | -4.2
88 | Cc1cscc1C(=O)NC1CC(=O)N(C(C)C)C1=O (stereo unspecified) | -6.51
89 | CSCc1cccc(S(=O)(=O)NCc2cnn(C)c2C)c1 | 13.7
90 | CCN(CCO)C[C@@H]1CN(C(=O)c2ccc(C)s2)C[C@@H]1CO | 12.1
91 | NC(=O)NCC(=O)N1CCC2(CC1)c1ccccc1CC2O (stereo unspecified) | 4.22
92 | Cc1nn(C)c2ncc(S(=O)(=O)N3CCN4CCCC4C3)cc12 (stereo unspecified) | 2.6

Row | SMILES | cytotoxicity at 10 µM [%]
93 | CC1COCCN1Cc1nc(C(C)(C)C)no1 (stereo unspecified) | 4.87
94 | CC(C)NC(=O)N1CCOC2(CNC2)C1 | -0.479
95 | CCC1=N[C@@]2(CC[C@@H]3CN(S(=O)(=O)CC)C[C@@H]32)C(=O)N1CC | 5.22
96 | COCC(=O)NCC1CCN(Cc2ccsc2)CC1 | -3.88
97 | COc1ccccc1CN1C[C@@H](F)[C@@H](OCc2nc3cnccc3[nH]2)C1 | -6.66
98 | Cc1occc1C(=O)N1CCC2(CCN(Cc3nccs3)CC2)C1 | -5.33
99 | CCOCC(=O)N1CCC2(CC1)COCCN2CCOC | 8.37
100 | O=C(c1c2c(NCC3CC3)ncnc2n2ccccc12)N1CCCC1 | 9.31
101 | Cc1n[nH]c(C)c1Sc1ccccc1NC(=O)N1CCOCC(O)C1 (stereo unspecified) | -2.42
102 | CC(C(=O)N(Cc1ccccc1)CC(F)(F)F)S(C)(=O)=O (stereo unspecified) | 11
103 | O=C(CC1CC1)N1CCC2(CC1)CN(Cc1cccnc1)C(=O)CO2 | 3.59
104 | Cc1ccc(S(=O)(=O)N2CCc3ccc(F)cc32)cc1C(=O)O | -19.4
105 | CCc1ccc(S(=O)(=O)N2CCN(CCn3ccnc3)CC2)cc1 | -8.81
106 | Cc1[nH]nc(CCC(=O)N2CCc3c(nc[nH]c3=O)C2)c1C | 3.63
107 | C1CC(CN2CCO[C@H]3[C@H](OCC4CC4)CC[C@@H]32)CCO1 | -13.3
108 | CCc1noc(CN(CC)Cc2cc3ccc(F)cc3[nH]c2=O)n1 | 2.24
109 | CC(C)NC(=O)[C@@H]1C[C@H](N)CN1C(=O)c1cc2ccccc2[nH]c1=O | 10.3
110 | Cn1cc(C2=NOC(C(=O)NC3(c4cccc(F)c4)CCCC3)C2)cn1 (stereo unspecified) | 1.53
111 | CN1C[C@H](O)[C@]2(CCN(Cc3ccc(OC(F)(F)F)cc3)C2)S1(=O)=O | -5.57
